Screening results: PubChem, Broad Institute
These entries were drawn from the full list.
PGC1a Ac signal – raises PGC1a acetylation signal in U2OS cells. U2OS PGC1a acetylation AlphaScreen, overnight. activation, % at 15.6 µM. hit rate 0.21% among 350,000. AID 651723;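 active = every replicate reaching activation of at least 50%, whatever the mean replicate activation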;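 note: hits raise the AlphaScreen acetylation signal above neutral controls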
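Test system: U2OS cells expressing flag-PGC1a plus GCN5; Amount: 7000 U2OS cells per well; Compound: single test concentration per compound; Incubation: compound overnight at 37 °C, each detection step 1 h RT; Signal: AlphaScreen lysate read.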
* hit, by the source's call.

SMILES	PGC1a Ac signal
O=C(c1cccc([N+](=O)[O-])c1)N1CCc2ccccc21	-44
COc1ccc(C(=O)C(CN2CCCC2)c2ccccc2)cc1 (stereo unspecified)	167*
COc1ccc(CC(CC(=O)O)C(=O)Nc2ccc(OC)cc2)cc1 (stereo unspecified)	50*
O=C(CCl)Nc1ccc(N=Nc2ccccc2)cc1	101*
O=C(COc1ccc(Br)cc1)NCCNC(=O)c1cccnc1	-45
CC(=O)N1CCN(C(C)=O)C1c1ccccc1	-47
O=C(CN1C(=O)C2C3CC(C(Br)C3Br)C2C1=O)OCC(=O)c1cccc([N+](=O)[O-])c1 (stereo unspecified)	-76
CCOc1ccc2c(c1)C(C)=CC(C)(C)N2S(=O)(=O)c1ccc(NC(C)=O)cc1	106*
CCN(C(=O)CN1CCN(c2ccccc2O)CC1)c1c(N)n(Cc2ccccc2)c(=O)[nH]c1=O	-50
S=c1[nH]nc(-c2ccco2)n1/N=C/C(Cl)=C/c1ccccc1	65*
Cc1ccc(NC(=O)COC(=O)COc2ccc(Cl)cc2)c([N+](=O)[O-])c1	-40
O=C(Nc1cccc(C(F)(F)F)c1)c1sc(Cl)nc1C(F)(F)F	121*
O=C(CSc1nc2c(sc3ccccc32)c(=O)n1CCc1ccccc1)NCc1ccco1	-57
Cc1ccccc1NC(=O)/C(C#N)=C\c1cc(C)n(-c2ccc(C(=O)O)cc2)c1C	-44
Cc1ccc(S(=O)(=O)N2CCN(C(=O)N3CCOCC3)CC2)cc1C	-42
FC(F)(F)c1ccc(Cl)c(-n2c(-c3cc(-c4ccco4)[nH]n3)n[nH]c2=S)c1	-43
CC(C)OC(=O)c1c(F)c(F)c(N2CCOCC2)c(F)c1F	-57
CC(=O)c1cccc(NC(=O)Nc2cccnc2)c1	-50
CCCCN(C(=O)CCC(=O)Nc1cc(C)on1)C(C(=O)NC1CCCC1)c1ccc(OC)cc1 (stereo unspecified)	-46
CCCCn1nc(NC(=O)c2cccs2)c2cc3ccccc3nc21	-48
O=C(Nc1c(Cl)ccc2nsnc12)c1ccc([N+](=O)[O-])o1	74*
CC1=NN(c2ccc(C)c(C)c2)C(=O)/C1=C\C=C\c1ccc([N+](=O)[O-])o1	-59
O=Nc1c2nc3ccccc3n(O)c-2c2ccccc12	61*
CC(=O)Nc1cccc(OCC(=O)Nc2ccccc2)c1	51*
Cc1ccc2nc(C)cc(OCC(=O)O)c2c1	59*
SMILES	PGC1a Ac signal
CC(=O)N(C)C[C@H]1Oc2ncc(C#CCc3ccccc3)cc2C(=O)N([C@@H](C)CO)C[C@H]1C	-52
OC(c1ccc(Cl)cc1Cl)C(Cc1cccnc1)n1cncn1 (stereo unspecified)	59*
Cc1ccc(S(=O)(=O)C(C#N)c2nc3ccccc3nc2N2CCCC2)cc1 (stereo unspecified)	-50
C/C(=N/NC(=O)CNC(=O)c1cccnc1)c1ccc([N+](=O)[O-])cc1	-43
C=C1CCN(c2ccc(C(=O)NCc3ccccc3)cc2[N+](=O)[O-])CC1	-44
Cc1ccc(C(=O)c2cncc(Br)c2)cc1	-42
Cc1c(CNCCc2ccc(Cl)cc2)c(C(=O)O)c(C)n1-c1ccccc1	-41
CC(=O)NC(=S)Nc1ccc(NC(=O)COc2ccc(Cl)cc2Cl)cc1	76*
O=C(c1ccc(CN2CCOCC2)cc1)N1CCN(Cc2ccccc2)CC1	-43
C=CCn1cccc(/C=C/C(=O)c2ccc(C(C)(C)C)cc2)c1=S	-53
CN(C)C(=O)C[C@H]1CC[C@H](NC(=O)C2CCC2)[C@@H](CO)O1	-44
CC1CCCN(S(=O)(=O)c2ccc3c(c2)n(C)c(=O)c(=O)n3C)C1 (stereo unspecified)	-49
CN(C)CC(O)c1ccc(C=Cc2ccc(Cl)cc2)cc1 (stereo unspecified)	-51
CCCNC(=O)N(C)C[C@H]1Oc2cc(C#CC(C)C)ccc2S(=O)(=O)N([C@@H](C)CO)C[C@H]1C	-51
Cc1ccc(S(=O)(=O)/N=C2/C=C(Sc3ncn[nH]3)C(=O)c3ccccc32)cc1	-77
Cc1ccccc1Nc1ncnc2c1cnn2-c1ccccc1	-63
CCOc1ccc(Nc2ncnc3ccc([N+](=O)[O-])cc23)cc1	-50
Cc1ccc(S(=O)(=O)N[C@H]2C=C[C@H](CC(=O)NCCN3CCCCC3)O[C@H]2CO)cc1	-46
CCOC(=O)c1ccc(N2C(=O)CC(N3CCC(O)(c4ccc(Br)cc4)CC3)C2=O)cc1 (stereo unspecified)	-47
COC(=O)c1cccc(NC(=O)CSc2nc3cccnc3n2C)c1	-53
CC(C)(C)OC(=O)NC(Cc1ccccc1)C(=O)NCCCC(=O)O (stereo unspecified)	-43
Cc1ccc(C(=O)N2CCN(c3ccc(NC(=S)NC(=O)c4cccs4)cc3)CC2)cc1	53*
O=C1C(c2ccccc2)C(c2ccccc2)NC(c2ccccc2)C1c1ccccc1 (stereo unspecified)	55*
Cn1c(CCN2CCCCC2)nc2cc(NS(=O)(=O)c3ccccc3)ccc21	64*
O=C(Cn1cnc2c(nnn2Cc2ccc(Cl)cc2)c1=O)c1ccccc1	-50
SMILES	PGC1a Ac signal
Cc1nc(Nc2ccc(S(N)(=O)=O)cc2)sc1C(=O)Nc1ccccc1	-41
CCn1cc(C(=O)NCc2cccnc2)c2cc(OC)c(OC)cc2c1=O	-45
COc1ccc(Cn2nnnc2C(C(C)C)N(Cc2ccco2)Cc2cccs2)cc1 (stereo unspecified)	56*
COc1ccc(-c2cnc3c(c2)C(=O)N([C@H](C)CO)C[C@@H](C)[C@@H](CN(C)C(=O)Nc2c(C)noc2C)O3)cc1	-43
C[C@H]1CN([C@@H](C)CO)S(=O)(=O)c2ccc(Br)cc2O[C@H]1CN(C)S(C)(=O)=O	-107
Cc1ccc(C(=O)Nc2nc(=O)n(C(=O)CC(C)C)s2)cc1	-48
CC(C)[C@H]1COCCS(=O)(=O)N1Cc1ccccc1F	-50
CC(=O)N1/C(=C/c2ccc(N(C)C)cc2)C(=O)c2ccccc21	75*
O=C(Nc1cccc(S(=O)(=O)N2CCCCC2)c1)c1ccc([N+](=O)[O-])o1	226*
Cc1cccc(-c2ccc3[nH]c4c(c3c2)CCN2C[C@@H]([C@H](C)O)[C@@H](N(C)C(=O)NC3CCCCC3)C[C@@H]42)c1	-40
CNC[C@H]1OCCCC[C@@H](C)Oc2ccc(NS(=O)(=O)c3ccccc3)cc2C(=O)N([C@H](C)CO)C[C@@H]1C	-49
C[C@@H]1CN([C@H](C)CO)C(=O)c2cc(NC(=O)CCCCCC(=O)Nc3ccccc3N)ccc2O[C@H]1CN(C)S(=O)(=O)c1ccc(Cl)cc1	-60
Cc1cccc(C(=O)Nc2ccc(C(=O)/C=C/c3cccnc3)cc2)c1	-54
COc1ccc2c(c1)sc1nc(-c3ccccc3)cn12	71*
CCOC(=O)C1=CC[C@@H](c2ccc(OC)cc2)N(S(=O)(=O)c2ccc(C)cc2)[C@H]1CC	90*
CCN(CC)C(=O)c1sc(NC(=O)c2ccncc2)c(C(=O)OC)c1C	-52
OC[C@@H]1[C@H](c2ccc(/C=C/c3ccccc3)cc2)[C@H]2CN(CCC(F)(F)F)CCCCN12	67*
O=C(Nc1ccc(Nc2ccncc2)cc1)c1ccc([N+](=O)[O-])cc1	70*
CC(C)CC(OC(=O)c1cccs1)C(=O)NCc1ccco1 (stereo unspecified)	86*
